Laboratory results taken from ChEMBL document CHEMBL4732058, “Development of pyrene-based fluorescent ether lipid as inhibitor of SK3 ion channels” (Eur J Med Chem, 2021).
Activity calls are given as the source filed them. No cut-off for these calls is given here.

What was measured:
[1] = system: MDA-MB-435; assay: Cytotoxicity against human MDA-MB-435 cells at 1 uM incubated for 48 hrs by MTT assay; format: cell-based; conditions: mda-mb-435, 48 h
[2] = target: Small conductance calcium-activated potassium channel protein 3 (Rattus norvegicus) (UniProt P70605); assay: Inhibition of recombinant rat SK3 expressed in HEK293T cells assessed as reduction in channel current at 10 uM and holding potential at 0 mV by whole cell patch clamp method relative to control; format: cell-based
[3] = Fluorescence property of compound in egg-PC based liposomes assessed as liposomal integration at 0.2 uM added before liposome formation by fluorescence spectra analysis; format: physicochemical; conditions: artificial membrane
How it was run: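 Pre-insertion: methanol stock (50 mM) added to egg-PC lipids before solvent evaporation, then liposomes formed; final compound 0.2 at lipid 8 or 40 (lipid/compound ratios 40 or 200).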

[4] = Fluorescence property of compound in preformed egg-PC based liposomes assessed as liposomal integration at 0.2 uM by fluorescence spectra analysis; format: physicochemical; conditions: artificial membrane
How it was run: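 Post-insertion: compound from methanol stock (50 mM) added to preformed, sonicated egg-PC liposomes; final compound 0.2 at lipid 8 or 40 (lipid/compound ratios 40 or 200).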

[5] = Drug uptake in plasma membrane of human MDA-MB-231 cells at 1 uM measured after 45 mins by fluorescence imaging analysis; format: ADME, cell membranes, Cell membrane; conditions: mda-mb-231, 0.75 h
[6] = system: MDA-MB-435; assay: Inhibition of cell migration in human MDA-MB-435 cells expressing SK3 channel at 0.3 uM measured after 24 hrs; format: functional
How it was run: (§1)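 Transwell migration through […] pore inserts in 24-well plates, using MDA-MB-435s expressing endogenous SK3 (SK3+) or not (SK3-); DMSO stock 10 mM. Results relative to control, mean ± S.E.M.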

[7] = Drug uptake in human MDA-MB-231 cells at 1 uM after 2 hrs by fluorescence imaging analysis; format: ADME, cell-based; conditions: mda-mb-231, 2 h
How it was run: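 Breast cancer cells seeded at 100.000 per 35 mm dish in serum-supplemented DMEM, treated 24 h after seeding; medium swapped to serum-free DMEM before adding compound. Wide-field microscope, 20× oil objective, excitation 340 nm, excimer emission imaged 468–552 nm; same field imaged every 15 min from 60 to 165 min after addition.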

[8] = target: Small conductance calcium-activated potassium channel protein 3 (Homo sapiens) (UniProt Q9UGI6); assay: Inhibition of SK3 (unknown origin) assessed as reduction in SK3 expression in presence of proteinase K
How it was run: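 Cell-surface expression by proteinase K cleavage: cells incubated with or without […] proteinase K at 37 °C for 30 min, quenched with ice-cold PBS with 6 mM PMSF and 25 mM EDTA; western blot, full-length SK3 75 kDa, surface-cleaved band 55 kDa.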

[9] = system: MDA-MB-435; assay: Inhibition of cell migration in human MDA-MB-435 cells at 1 uM measured after 24 hrs; format: functional, cell-based; how it was run: as §1
[10] = system: MDA-MB-435; assay: Inhibition of cell migration in human MDA-MB-435 cells expressing SK3 channel at 1 uM measured after 24 hrs; format: functional; how it was run: as §1
[11] = target: Small conductance calcium-activated potassium channel protein 3 (Rattus norvegicus) (UniProt P70605); assay: Inhibition of recombinant rat SK3 expressed in HEK293 cells assessed as reduction in channel current at 10 uM and holding potential at 0 mV by whole cell patch clamp method relative to control; format: cell-based

Chain of Small conductance calcium-activated potassium channel protein 3 (Rattus norvegicus) (P70605 whole entry): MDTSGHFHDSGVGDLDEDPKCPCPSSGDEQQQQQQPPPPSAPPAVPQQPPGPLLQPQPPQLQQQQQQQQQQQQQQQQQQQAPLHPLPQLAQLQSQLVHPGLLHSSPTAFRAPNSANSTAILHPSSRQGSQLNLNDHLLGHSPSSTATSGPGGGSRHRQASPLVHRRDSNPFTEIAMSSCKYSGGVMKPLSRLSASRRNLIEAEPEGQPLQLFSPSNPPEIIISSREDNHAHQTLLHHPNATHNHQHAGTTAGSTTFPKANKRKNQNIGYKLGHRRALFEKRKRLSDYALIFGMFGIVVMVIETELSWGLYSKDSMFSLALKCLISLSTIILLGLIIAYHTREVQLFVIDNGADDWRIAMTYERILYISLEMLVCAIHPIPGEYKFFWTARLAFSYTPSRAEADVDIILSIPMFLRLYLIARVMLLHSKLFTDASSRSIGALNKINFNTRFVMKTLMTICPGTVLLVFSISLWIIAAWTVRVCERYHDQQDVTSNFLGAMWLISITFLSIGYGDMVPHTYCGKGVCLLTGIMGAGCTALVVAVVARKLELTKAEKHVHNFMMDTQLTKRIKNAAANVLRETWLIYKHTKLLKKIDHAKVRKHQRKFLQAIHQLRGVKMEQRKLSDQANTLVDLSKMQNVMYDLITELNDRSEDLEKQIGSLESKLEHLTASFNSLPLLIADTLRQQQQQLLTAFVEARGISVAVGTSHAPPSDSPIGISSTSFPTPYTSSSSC
Chain of Small conductance calcium-activated potassium channel protein 3 (Homo sapiens) (Q9UGI6 whole entry): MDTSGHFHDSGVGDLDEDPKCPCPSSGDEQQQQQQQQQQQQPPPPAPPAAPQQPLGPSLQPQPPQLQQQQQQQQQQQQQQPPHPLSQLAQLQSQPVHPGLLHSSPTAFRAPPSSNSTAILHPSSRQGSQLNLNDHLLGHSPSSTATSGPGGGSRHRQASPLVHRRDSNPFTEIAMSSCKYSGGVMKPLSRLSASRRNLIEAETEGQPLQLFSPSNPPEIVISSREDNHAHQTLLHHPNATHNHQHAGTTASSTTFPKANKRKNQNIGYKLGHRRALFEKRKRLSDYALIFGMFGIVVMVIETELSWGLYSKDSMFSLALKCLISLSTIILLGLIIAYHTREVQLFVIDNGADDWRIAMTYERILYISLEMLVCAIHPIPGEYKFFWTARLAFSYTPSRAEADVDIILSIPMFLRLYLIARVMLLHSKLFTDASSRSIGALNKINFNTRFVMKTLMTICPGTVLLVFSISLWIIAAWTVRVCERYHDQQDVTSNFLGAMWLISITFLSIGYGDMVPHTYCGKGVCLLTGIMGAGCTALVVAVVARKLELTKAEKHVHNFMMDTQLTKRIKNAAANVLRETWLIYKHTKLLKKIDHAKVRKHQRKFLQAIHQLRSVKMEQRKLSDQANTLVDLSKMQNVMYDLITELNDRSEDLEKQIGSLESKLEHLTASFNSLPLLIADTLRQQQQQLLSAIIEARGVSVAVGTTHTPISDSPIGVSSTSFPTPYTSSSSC

SMILES | Activity [1] | inhibition [2] | Activity [3] | Activity [4] | Drug uptake [5] | inhibition [6] | Drug uptake [7] | inhibition [8] | inhibition [9] | inhibition at 1 µM [10] [%] | inhibition at 0.3 µM [6] [%] | inhibition [11] [%]
COC(COCCCCCCCCCCCCCCCCc1ccc2ccc3cccc4ccc1c2c34)CO[C@@H]1O[C@H](CO)[C@@H](O[C@@H]2O[C@H](CO)[C@H](O)[C@H](O)[C@H]2O)[C@H](O)[C@H]1O (mixture of isomers) | Non-Toxic | inactive | Active | Active |  |  |  |  |  |  |  | 
COC(COCCCCCCCCCCCc1ccc2ccc3cccc4ccc1c2c34)CO[C@@H]1O[C@H](CO)[C@@H](O[C@@H]2O[C@H](CO)[C@H](O)[C@H](O)[C@H]2O)[C@H](O)[C@H]1O (mixture of isomers) | Non-Toxic |  | Active | Active | Active | inactive | Active | inactive | inactive | -32.5 |  | 
COC(COCCCCc1ccc2ccc3cccc4ccc1c2c34)CO[C@@H]1O[C@H](CO)[C@@H](O[C@@H]2O[C@H](CO)[C@H](O)[C@H](O)[C@H]2O)[C@H](O)[C@H]1O (mixture of isomers) | Non-Toxic | inactive | Not Active | Not Active |  |  |  |  |  |  |  | 
CCCCCCCCCCCCCCCCOCC(CO[C@@H]1O[C@H](CO)[C@@H](O[C@@H]2O[C@H](CO)[C@H](O)[C@H](O)[C@H]2O)[C@H](O)[C@H]1O)OC (stereo not given in full) |  |  |  |  |  |  |  | inactive |  |  | 50 | 73
